How the values were obtained:
Assay type in all cases: functional
[1] = system: Mus musculus; experiment: Inhibition of serum triglyceride elevation in olive oil-treated ddY mouse at 500 mg/kg, po after 6 hrs
[2] = system: Mus musculus; experiment: Inhibition of serum triglyceride elevation in olive oil-treated ddY mouse at 250 mg/kg, po after 6 hrs
[3] = system: Mus musculus; experiment: Inhibition of serum triglyceride elevation in olive oil-treated ddY mouse at 250 mg/kg, po after 4 hrs
[4] = system: Mus musculus; experiment: Inhibition of serum triglyceride elevation in olive oil-treated ddY mouse at 500 mg/kg, po after 2 hrs
[5] = system: Mus musculus; experiment: Inhibition of serum triglyceride elevation in olive oil-treated ddY mouse at 125 mg/kg, po after 2 hrs
[6] = system: Mus musculus; experiment: Inhibition of serum triglyceride elevation in olive oil-treated ddY mouse at 500 mg/kg, po after 4 hrs
[7] = system: Mus musculus; experiment: Inhibition of serum triglyceride elevation in olive oil-treated ddY mouse at 250 mg/kg, po after 2 hrs
[8] = system: Mus musculus; experiment: Inhibition of serum triglyceride elevation in olive oil-treated ddY mouse at 125 mg/kg, po after 6 hrs
[9] = system: Mus musculus; experiment: Inhibition of serum triglyceride elevation in olive oil-treated ddY mouse at 125 mg/kg, po after 4 hrs
[10] = system: Mus musculus; experiment: Inhibition of serum triglyceride elevation in olive oil-treated ddY mouse at 100 mg/kg, po after 2 hrs
How it was run: (§1)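 Male ddY mice (25–30 g) fasted 24–26 h with free access to water, kept conscious. Test sample given orally, then olive oil 5 mL/kg po 30 min later. Blood drawn from the infraorbital venous plexus 2, 4 and 6 h after the olive oil. Serum TG measured by an enzymatic kit; n = 6 per group; means ± SEM.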

[11] = system: Mus musculus; experiment: Inhibition of serum triglyceride elevation in olive oil-treated ddY mouse at 100 mg/kg, po after 6 hrs; how it was run: as §1
[12] = system: Mus musculus; experiment: Inhibition of serum triglyceride elevation in olive oil-treated ddY mouse at 25 mg/kg, po after 4 hrs; how it was run: as §1
[13] = system: Mus musculus; experiment: Inhibition of serum triglyceride elevation in olive oil-treated ddY mouse at 50 mg/kg, po after 6 hrs; how it was run: as §1
[14] = system: Mus musculus; experiment: Inhibition of serum triglyceride elevation in olive oil-treated ddY mouse at 25 mg/kg, po after 6 hrs; how it was run: as §1
[15] = system: Mus musculus; experiment: Inhibition of serum triglyceride elevation in olive oil-treated ddY mouse at 50 mg/kg, po after 2 hrs; how it was run: as §1
[16] = system: Mus musculus; experiment: Inhibition of serum triglyceride elevation in olive oil-treated ddY mouse at 25 mg/kg, po after 2 hrs; how it was run: as §1
[17] = system: Mus musculus; experiment: Inhibition of serum triglyceride elevation in olive oil-treated ddY mouse at 50 mg/kg, po after 4 hrs; how it was run: as §1
[18] = system: Mus musculus; experiment: Inhibition of serum triglyceride elevation in olive oil-treated ddY mouse at 100 mg/kg, po after 4 hrs; how it was run: as §1
[19] = system: Mus musculus; experiment: Inhibition of serum triglyceride elevation in olive oil-treated ddY mouse at 12.5 mg/kg, po after 2 hrs
[20] = system: Mus musculus; experiment: Inhibition of serum triglyceride elevation in olive oil-treated ddY mouse at 6.25 mg/kg, po after 2 hrs
[21] = system: Mus musculus; experiment: Inhibition of serum triglyceride elevation in olive oil-treated ddY mouse at 6.25 mg/kg, po after 4 hrs
[22] = system: Mus musculus; experiment: Inhibition of serum triglyceride elevation in olive oil-treated ddY mouse at 6.25 mg/kg, po after 6 hrs
[23] = system: Mus musculus; experiment: Inhibition of serum triglyceride elevation in olive oil-treated ddY mouse at 12.5 mg/kg, po after 6 hrs
[24] = system: Mus musculus; experiment: Inhibition of serum triglyceride elevation in olive oil-treated ddY mouse at 12.5 mg/kg, po after 4 hrs

With `CCOC(=O)C(C)(C)Oc1ccc(Cl)cc1` [CLOFIBRATE] the Activity [1] was 373.5 mg/dL, the Activity [2] was 443.3 mg/dL and the Activity [3] was 340.5 mg/dL. The Activity [4] was 318.2 mg/dL, the Activity [5] was 377.5 mg/dL and the Activity [6] was 239.7 mg/dL. For the same compound, the Activity [7] was 441.2 mg/dL, the Activity [8] was 333.4 mg/dL and the Activity [9] was 295 mg/dL.

`CC(=O)OC[C@H]1O[C@@H](OC(=O)[C@]23CCC(C)(C)C[C@H]2C2=CC[C@@H]4[C@@]5(C)C[C@H](O)[C@H](O)[C@@](C)(COC(C)=O)[C@@H]5CC[C@@]4(C)[C@]2(C)CC3)[C@H](O[C@@H]2O[C@@H](C)[C@H](O)[C@@H](O)[C@H]2O)[C@@H](O[C@@H]2O[C@H](CO)[C@@H](O)[C@H](O)[C@H]2O)[C@@H]1O` [PERENNISOSIDE I] gave an Activity [10] of 135.7 mg/dL, an Activity [11] of 208.2 mg/dL and an Activity [12] of 357.7 mg/dL. For the same compound, the Activity [13] was 203.7 mg/dL, the Activity [14] was 222.7 mg/dL and the Activity [15] was 326.9 mg/dL. The Activity [16] was 337 mg/dL, the Activity [17] was 355.8 mg/dL and the Activity [18] was 278.7 mg/dL.

For `CCCCCCCCCCC[C@@H](C[C@@H]1OC(=O)[C@H]1CCCCCC)OC(=O)[C@H](CC(C)C)NC=O` [ORLISTAT], the Activity [19] was 187.9 mg/dL, the Activity [20] was 266.4 mg/dL and the Activity [21] was 179.3 mg/dL. For the same compound, the Activity [12] was 132.2 mg/dL, the Activity [14] was 140.1 mg/dL and the Activity [22] was 155.6 mg/dL. For the same compound, the Activity [16] was 158.9 mg/dL, the Activity [23] was 189.7 mg/dL and the Activity [24] was 176 mg/dL.

Work on `CC(=O)OC[C@H]1O[C@@H](OC(=O)[C@]23CCC(C)(C)C[C@H]2C2=CC[C@@H]4[C@@]5(C)C[C@H](O)[C@H](O)[C@@](C)(COC(C)=O)[C@@H]5CC[C@@]4(C)[C@]2(C)CC3)[C@H](O[C@@H]2O[C@@H](C)[C@H](O)[C@@H](O)[C@H]2O)[C@@H](O[C@@H]2O[C@H](CO)[C@H](O)[C@H](O)[C@H]2O)[C@@H]1O` [PERENNISOSIDE II] yielded an Activity [10] of 179.4 mg/dL, an Activity [11] of 80.6 mg/dL and an Activity [12] of 147 mg/dL. It also gave an Activity [13] of 104.6 mg/dL, an Activity [14] of 87 mg/dL and an Activity [15] of 232.5 mg/dL. The Activity [16] was 204.6 mg/dL, the Activity [17] was 180.4 mg/dL and the Activity [18] was 155.6 mg/dL.

— ChEMBL document CHEMBL1149906, “Perennisosides I-VII, acylated triterpene saponins with antihyperlipidemic activities from the flowers of Bellis perennis” (2008)
